Reference: ChEMBL document CHEMBL4007430, “Synthesis and Cytostatic and Antiviral Profiling of Thieno-Fused 7-Deazapurine Ribonucleosides” (J Med Chem, 2017)

How the values were obtained:
Adenosine kinase [1] = target: T1, Adenosine kinase (Homo sapiens, UniProt P55263); test: Drug metabolism in human HCT116 cells assessed as ADK-mediated 4-(Methylsulfanyl)-8-(beta-D-ribofuranosyl)-8H-thieno[2, 3:4,5]-pyrrolo[2,3-d]pyrimidine-5-O-monophosphate Sodium Salt formation per 5 x10^5 cells at 10 umol/L after 3 hrs by UPLC-MS/MS analysis; type: ADME, cell-based; conditions: 10 µM
T1 sequence (P55263 whole entry): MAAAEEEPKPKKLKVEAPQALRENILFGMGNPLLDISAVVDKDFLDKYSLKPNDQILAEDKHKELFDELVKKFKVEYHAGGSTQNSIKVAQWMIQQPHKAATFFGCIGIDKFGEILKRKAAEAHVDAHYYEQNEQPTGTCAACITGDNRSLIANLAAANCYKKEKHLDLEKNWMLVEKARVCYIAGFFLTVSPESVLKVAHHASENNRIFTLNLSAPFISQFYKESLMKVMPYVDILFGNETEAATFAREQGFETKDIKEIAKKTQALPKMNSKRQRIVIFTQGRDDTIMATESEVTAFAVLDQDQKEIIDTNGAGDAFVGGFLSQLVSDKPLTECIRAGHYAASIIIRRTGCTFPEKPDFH

Adenosine kinase [2] = target: T1, Adenosine kinase; test: Drug level in human BJ cells assessed as ADK-mediated compound formation treated with 4-(Methylsulfanyl)-8-(beta-D-ribofuranosyl)-8H-thieno[2',3':4,5]-pyrrolo[2,3-d]pyrimidine at 10 umol/L after 3 hrs by UPLC-MS/MS analysis; type: ADME, cell-based
HCT-116 [3] = test: Cytotoxicity against p53 deficient human HCT116 cells assessed as cell growth inhibition after 72 hrs by MTS assay; type: functional, cell-based; conditions: HCT-116, 72 h
How it was run: (§1)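 Cells were exposed to compound for 3 days, then stained with MTS as a quantitative metabolic read-out. IC50 is the concentration that inhibits cell growth by 50%.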

HL-60 = test: Cytotoxicity against human HL60 cells assessed as reduction in cell viability after 72 hrs by XTT assay; type: functional, cell-based; conditions: HL-60, 72 h
How it was run: (§2)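 Cells were incubated with compound for 3 days. Viability was then measured with the XTT tetrazolium assay.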

Adenosine kinase [4] = target: T1, Adenosine kinase; test: Drug metabolism in human HCT116 cells assessed as ADK-mediated 4-(Methylsulfanyl)-8-(beta-D-ribofuranosyl)-8H-thieno[2, 3:4,5]-pyrrolo[2,3-d]pyrimidine-5-O-monophosphate Sodium Salt formation per 5 x10^5 cells at 1 umol/L after 3 hrs by UPLC-MS/MS analysis; type: ADME, cell-based; conditions: 1 µM
Adenosine kinase [5] = target: T1, Adenosine kinase; test: Drug level in human BJ cells assessed as ADK-mediated compound formation treated with 4-(Methylsulfanyl)-8-(beta-D-ribofuranosyl)-8H-thieno[2',3':4,5]-pyrrolo[2,3-d]pyrimidine at 1 umol/L after 1 hr by UPLC-MS/MS analysis; type: ADME, cell-based
[6] = Cytotoxicity against mrp-1/mdr-1 overexpressing human CEM-DNR-bulk cells assessed as cell growth inhibition after 72 hrs by MTS assay; type: functional, cell-based
How it was run: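 Cells were exposed to compound for 3 days, then stained with MTS as a quantitative metabolic read-out.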

Adenosine kinase [7] = target: T1, Adenosine kinase; test: Drug metabolism in human BJ cells assessed as ADK-mediated 4-(Methylsulfanyl)-8-(beta-D-ribofuranosyl)-8H-thieno[2, 3:4,5]-pyrrolo[2,3-d]pyrimidine-5-O-monophosphate Sodium Salt formation per 5 x10^5 cells at 10 umol/L after 3 hrs by UPLC-MS/MS analysis; type: ADME, cell-based; conditions: 10 µM
HCT-116 [8] = test: Cytotoxicity against human HCT116 cells assessed as cell growth inhibition after 72 hrs by MTS assay; type: functional, cell-based; conditions: HCT-116, 72 h; how it was run: as §1
K562 = test: Cytotoxicity against human K562 cells assessed as cell growth inhibition after 72 hrs by MTS assay; type: functional, cell-based; conditions: K562, 72 h; how it was run: as §1
MRC5 = test: Cytotoxicity against human MRC5 cells assessed as cell growth inhibition after 72 hrs by MTS assay; type: cell-based; conditions: MRC5, 72 h; how it was run: as §1
Adenosine kinase [9] = target: T1, Adenosine kinase; test: Drug level in human HCT116 cells assessed as ADK-mediated compound formation treated with 4-(Methylsulfanyl)-8-(beta-D-ribofuranosyl)-8H-thieno[2',3':4,5]-pyrrolo[2,3-d]pyrimidine at 10 umol/L after 3 hrs by UPLC-MS/MS analysis; type: ADME, cell-based
Adenosine kinase [10] = target: T1, Adenosine kinase; test: Drug level in human BJ cells assessed as ADK-mediated compound formation treated with 4-(Methylsulfanyl)-8-(beta-D-ribofuranosyl)-8H-thieno[2',3':4,5]-pyrrolo[2,3-d]pyrimidine at 1 umol/L after 3 hrs by UPLC-MS/MS analysis; type: ADME, cell-based
BJ = test: Cytotoxicity against human BJ cells assessed as cell growth inhibition after 72 hrs by MTS assay; type: cell-based; how it was run: as §1
U2OS = test: Cytotoxicity against human U2OS cells assessed as cell growth inhibition after 72 hrs by MTS assay; type: functional, cell-based
HeLa S3 = test: Cytotoxicity against human HeLaS3 cells assessed as reduction in cell viability after 72 hrs by XTT assay; type: functional, cell-based; conditions: HeLa S3, 72 h; how it was run: as §2
Adenosine kinase [11] = target: T1, Adenosine kinase; test: Drug level assessed as human ADK-mediated compound formation treated with 4-(Methylsulfanyl)-8-(beta-D-ribofuranosyl)-8H-thieno[2',3':4,5]-pyrrolo[2,3-d]pyrimidine at 50 uM after 30 mins by HPLC analysis; type: ADME; conditions: 0.5 h
CCRF-CEM = test: Cytotoxicity against human CCRF-CEM cells assessed as cell growth inhibition after 72 hrs by MTS assay
[12] = Cytotoxicity against human K562-TAX cells assessed as cell growth inhibition after 72 hrs by MTS assay; type: functional, cell-based; how it was run: as §1
Adenosine kinase [13] = target: T1, Adenosine kinase; test: Drug level in human HCT116 cells assessed as ADK-mediated compound formation treated with 4-(Methylsulfanyl)-8-(beta-D-ribofuranosyl)-8H-thieno[2',3':4,5]-pyrrolo[2,3-d]pyrimidine at 1 umol/L after 1 hr by UPLC-MS/MS analysis; type: ADME, cell-based
Adenosine kinase [14] = target: T1, Adenosine kinase; test: Drug metabolism in human BJ cells assessed as ADK-mediated 4-(Methylsulfanyl)-8-(beta-D-ribofuranosyl)-8H-thieno[2, 3:4,5]-pyrrolo[2,3-d]pyrimidine-5-O-monophosphate Sodium Salt formation per 5 x10^5 cells at 1 umol/L after 1 hr by UPLC-MS/MS analysis; type: ADME, cell-based; conditions: 1 µM
Adenosine kinase [15] = target: T1, Adenosine kinase; test: Drug metabolism in human BJ cells assessed as ADK-mediated 4-(Methylsulfanyl)-8-(beta-D-ribofuranosyl)-8H-thieno[2, 3:4,5]-pyrrolo[2,3-d]pyrimidine-5-O-monophosphate Sodium Salt formation per 5 x10^5 cells at 1 umol/L after 3 hrs by UPLC-MS/MS analysis; type: ADME, cell-based; conditions: 1 µM
A549 = test: Cytotoxicity against human A549 cells assessed as cell growth inhibition after 72 hrs by MTS assay; type: functional, cell-based; conditions: A549, 72 h; how it was run: as §1
Adenosine kinase [16] = target: T1, Adenosine kinase; test: Drug level in human HCT116 cells assessed as ADK-mediated compound formation treated with 4-(Methylsulfanyl)-8-(beta-D-ribofuranosyl)-8H-thieno[2',3':4,5]-pyrrolo[2,3-d]pyrimidine at 1 umol/L after 3 hrs by UPLC-MS/MS analysis; type: ADME, cell-based
Adenosine kinase [17] = target: T1, Adenosine kinase; test: Drug metabolism in human HCT116 cells assessed as ADK-mediated 4-(Methylsulfanyl)-8-(beta-D-ribofuranosyl)-8H-thieno[2, 3:4,5]-pyrrolo[2,3-d]pyrimidine-5-O-monophosphate Sodium Salt formation per 5 x10^5 cells at 1 umol/L after 1 hr by UPLC-MS/MS analysis; type: ADME, cell-based; conditions: 1 µM
Adenosine kinase [18] = target: T1, Adenosine kinase; test: Drug metabolism in human HCT116 cells assessed as ADK-mediated 4-(Methylsulfanyl)-8-(beta-D-ribofuranosyl)-8H-thieno[2, 3:4,5]-pyrrolo[2,3-d]pyrimidine-5-O-monophosphate Sodium Salt formation per 5 x10^5 cells at 10 umol/L after 1 hr by UPLC-MS/MS analysis; type: ADME, cell-based; conditions: 10 µM
Adenosine kinase [19] = target: T1, Adenosine kinase; test: Drug level in human BJ cells assessed as ADK-mediated compound formation treated with 4-(Methylsulfanyl)-8-(beta-D-ribofuranosyl)-8H-thieno[2',3':4,5]-pyrrolo[2,3-d]pyrimidine at 10 umol/L after 1 hr by UPLC-MS/MS analysis; type: ADME, cell-based
Adenosine kinase [20] = target: T1, Adenosine kinase; test: Drug level in human HCT116 cells assessed as ADK-mediated compound formation treated with 4-(Methylsulfanyl)-8-(beta-D-ribofuranosyl)-8H-thieno[2',3':4,5]-pyrrolo[2,3-d]pyrimidine at 10 umol/L after 1 hr by UPLC-MS/MS analysis; type: ADME, cell-based
HepG2 = test: Cytotoxicity against human HepG2 cells assessed as reduction in cell viability after 72 hrs by XTT assay; type: functional, cell-based; conditions: HepG2, 72 h; how it was run: as §2
Adenosine kinase [21] = target: T1, Adenosine kinase; test: Drug metabolism in human BJ cells assessed as ADK-mediated 4-(Methylsulfanyl)-8-(beta-D-ribofuranosyl)-8H-thieno[2, 3:4,5]-pyrrolo[2,3-d]pyrimidine-5-O-monophosphate Sodium Salt formation per 5 x10^5 cells at 10 umol/L after 1 hr by UPLC-MS/MS analysis; type: ADME, cell-based; conditions: 10 µM

With `CSc1ncnc2c1c1sccc1n2[C@@H]1O[C@H](COP(=O)([O-])O)[C@@H](O)[C@H]1O.[Na+]` the Drug metabolism (Adenosine kinase [1]) was 15246.3 pmol, the Drug metabolism (Adenosine kinase [2]) was “Metabolite_Detected” and the IC50 (HCT-116 [3]) was 0.13 µM. The IC50 (HL-60) was 0.34 µM, the Drug metabolism (Adenosine kinase [4]) was 5737.8 pmol and the Drug metabolism (Adenosine kinase [5]) was “Metabolite_Detected”. The IC50 [6] was 47.6 µM, the Drug metabolism (Adenosine kinase [7]) was 65894.4 pmol and the IC50 (HCT-116 [8]) was 0.11 µM. For the same compound, the IC50 (K562) was 0.39 µM, the IC50 (MRC5) was > 50 µM and the Drug metabolism (Adenosine kinase [9]) was “Metabolite_Detected”. For the same compound, the Drug metabolism (Adenosine kinase [10]) was “Metabolite_Detected”, the IC50 (BJ) was 0.64 µM and the IC50 (U2OS) was 9.89 µM. The IC50 (HeLa S3) was 9.61 µM, the Drug metabolism (Adenosine kinase [11]) was “Metabolite_Detected” and the IC50 (CCRF-CEM) was 0.2 µM. The IC50 [12] was > 50 µM, the Drug metabolism (Adenosine kinase [13]) was “Metabolite_Detected” and the Drug metabolism (Adenosine kinase [14]) was 19751.3 pmol. For the same compound, the Drug metabolism (Adenosine kinase [15]) was 27253.4 pmol, the IC50 (A549) was > 50 µM and the Drug metabolism (Adenosine kinase [16]) was “Metabolite_Detected”. The Drug metabolism (Adenosine kinase [17]) was 4124 pmol, the Drug metabolism (Adenosine kinase [18]) was 6108.2 pmol and the Drug metabolism (Adenosine kinase [19]) was “Metabolite_Detected”. For the same compound, the Drug metabolism (Adenosine kinase [20]) was “Metabolite_Detected”, the IC50 (HepG2) was 0.54 µM and the Drug metabolism (Adenosine kinase [21]) was 62703.9 pmol.
